According to ChEMBL document CHEMBL4411287, “Discovery and optimization of a series of 3-substituted indazole derivatives as multi-target kinase inhibitors for the treatment of lung squamous cell carcinoma” (Eur J Med Chem, 2019):

Columns and labels:
[1] = target: Focal adhesion kinase 1 (Homo sapiens) (UniProt Q05397); assay: Inhibition of FAK (unknown origin) at 1000 nM relative to control
Outline: (§1)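 Purified recombinant kinase domains run in ELISA on precoated poly(Glu,Tyr) 4:1 (20 µg/mL) with 10 µM ATP in 50 mM HEPES pH 7.4, 50 mM MgCl2, 0.5 mM MnCl2, 0.2 mM Na3VO4, 1 mM DTT; 1% DMSO control; 60 min at 37 °C. Phosphotyrosine read by PY99 antibody, HRP anti-mouse IgG, OPD/H2O2 at 490 nm; inhibition = [1−A490/A490control]×100%; two separate experiments.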

[2] = target: Fibroblast growth factor receptor 3 (Homo sapiens) (UniProt P22607); assay: Inhibition of FGFR3 (unknown origin) at 1000 nM relative to control; outline: as §1
Sequence of Fibroblast growth factor receptor 3 (Homo sapiens) (P22607 23-806 limits assumed): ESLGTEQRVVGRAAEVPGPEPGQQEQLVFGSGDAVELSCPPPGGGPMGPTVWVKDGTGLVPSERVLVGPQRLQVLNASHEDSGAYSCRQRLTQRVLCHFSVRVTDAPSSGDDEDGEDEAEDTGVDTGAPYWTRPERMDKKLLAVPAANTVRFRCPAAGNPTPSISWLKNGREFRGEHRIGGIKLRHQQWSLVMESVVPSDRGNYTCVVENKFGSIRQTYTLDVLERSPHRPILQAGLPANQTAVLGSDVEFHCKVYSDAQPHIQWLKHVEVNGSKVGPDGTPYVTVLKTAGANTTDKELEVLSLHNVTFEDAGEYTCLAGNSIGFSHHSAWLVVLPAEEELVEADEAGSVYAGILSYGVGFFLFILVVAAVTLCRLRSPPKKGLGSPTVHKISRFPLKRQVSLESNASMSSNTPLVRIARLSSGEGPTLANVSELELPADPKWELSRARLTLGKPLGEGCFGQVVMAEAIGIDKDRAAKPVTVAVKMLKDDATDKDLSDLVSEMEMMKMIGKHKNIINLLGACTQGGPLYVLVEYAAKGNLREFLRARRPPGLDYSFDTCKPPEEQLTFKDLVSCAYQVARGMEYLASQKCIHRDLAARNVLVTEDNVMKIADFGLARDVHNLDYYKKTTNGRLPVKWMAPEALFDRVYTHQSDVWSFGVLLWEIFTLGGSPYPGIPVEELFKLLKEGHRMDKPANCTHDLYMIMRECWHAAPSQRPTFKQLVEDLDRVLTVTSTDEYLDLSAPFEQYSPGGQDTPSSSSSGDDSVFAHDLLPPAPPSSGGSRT

[3] = target: Epidermal growth factor receptor (Homo sapiens) (UniProt P00533); assay: Inhibition of EGFR (unknown origin) at 1000 nM relative to control; outline: as §1
[4] = target: T1, Ephrin type-B receptor 2 (Homo sapiens) (UniProt P29323); assay: Inhibition of EPH-B2 (unknown origin) at 1000 nM relative to control; outline: as §1
T1 sequence (whole entry): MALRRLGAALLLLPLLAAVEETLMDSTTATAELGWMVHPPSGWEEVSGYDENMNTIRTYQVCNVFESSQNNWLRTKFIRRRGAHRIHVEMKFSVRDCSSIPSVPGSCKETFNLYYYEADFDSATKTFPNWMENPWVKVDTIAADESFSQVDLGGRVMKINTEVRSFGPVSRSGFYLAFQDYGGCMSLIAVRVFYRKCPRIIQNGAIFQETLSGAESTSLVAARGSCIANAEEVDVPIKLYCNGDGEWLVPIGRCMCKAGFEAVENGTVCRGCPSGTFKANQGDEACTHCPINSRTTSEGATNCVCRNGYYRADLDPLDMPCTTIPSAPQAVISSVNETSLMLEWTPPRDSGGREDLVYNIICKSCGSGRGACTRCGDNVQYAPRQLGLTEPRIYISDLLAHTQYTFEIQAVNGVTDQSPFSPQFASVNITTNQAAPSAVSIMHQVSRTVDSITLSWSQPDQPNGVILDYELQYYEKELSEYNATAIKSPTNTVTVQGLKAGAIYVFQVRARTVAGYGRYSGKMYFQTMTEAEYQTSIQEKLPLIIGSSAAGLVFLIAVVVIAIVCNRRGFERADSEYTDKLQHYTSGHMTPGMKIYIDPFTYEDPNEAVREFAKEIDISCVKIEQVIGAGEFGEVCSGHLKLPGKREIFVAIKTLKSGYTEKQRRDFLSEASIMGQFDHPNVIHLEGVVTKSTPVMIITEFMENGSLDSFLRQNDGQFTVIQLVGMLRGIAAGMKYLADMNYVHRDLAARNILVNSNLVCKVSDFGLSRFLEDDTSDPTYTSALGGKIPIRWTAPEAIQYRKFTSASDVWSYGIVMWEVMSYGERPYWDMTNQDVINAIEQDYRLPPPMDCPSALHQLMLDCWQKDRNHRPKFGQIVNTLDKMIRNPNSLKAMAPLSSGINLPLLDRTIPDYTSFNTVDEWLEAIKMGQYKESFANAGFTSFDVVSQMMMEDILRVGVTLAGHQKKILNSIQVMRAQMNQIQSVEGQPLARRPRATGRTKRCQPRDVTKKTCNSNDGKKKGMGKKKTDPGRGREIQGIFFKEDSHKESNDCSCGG

[5] = target: Platelet-derived growth factor receptor beta (Homo sapiens) (UniProt P09619); assay: Inhibition of PDGFR-beta (unknown origin) at 10 nM relative to control; outline: as §1
Sequence of Platelet-derived growth factor receptor beta (Homo sapiens) (P09619 whole entry): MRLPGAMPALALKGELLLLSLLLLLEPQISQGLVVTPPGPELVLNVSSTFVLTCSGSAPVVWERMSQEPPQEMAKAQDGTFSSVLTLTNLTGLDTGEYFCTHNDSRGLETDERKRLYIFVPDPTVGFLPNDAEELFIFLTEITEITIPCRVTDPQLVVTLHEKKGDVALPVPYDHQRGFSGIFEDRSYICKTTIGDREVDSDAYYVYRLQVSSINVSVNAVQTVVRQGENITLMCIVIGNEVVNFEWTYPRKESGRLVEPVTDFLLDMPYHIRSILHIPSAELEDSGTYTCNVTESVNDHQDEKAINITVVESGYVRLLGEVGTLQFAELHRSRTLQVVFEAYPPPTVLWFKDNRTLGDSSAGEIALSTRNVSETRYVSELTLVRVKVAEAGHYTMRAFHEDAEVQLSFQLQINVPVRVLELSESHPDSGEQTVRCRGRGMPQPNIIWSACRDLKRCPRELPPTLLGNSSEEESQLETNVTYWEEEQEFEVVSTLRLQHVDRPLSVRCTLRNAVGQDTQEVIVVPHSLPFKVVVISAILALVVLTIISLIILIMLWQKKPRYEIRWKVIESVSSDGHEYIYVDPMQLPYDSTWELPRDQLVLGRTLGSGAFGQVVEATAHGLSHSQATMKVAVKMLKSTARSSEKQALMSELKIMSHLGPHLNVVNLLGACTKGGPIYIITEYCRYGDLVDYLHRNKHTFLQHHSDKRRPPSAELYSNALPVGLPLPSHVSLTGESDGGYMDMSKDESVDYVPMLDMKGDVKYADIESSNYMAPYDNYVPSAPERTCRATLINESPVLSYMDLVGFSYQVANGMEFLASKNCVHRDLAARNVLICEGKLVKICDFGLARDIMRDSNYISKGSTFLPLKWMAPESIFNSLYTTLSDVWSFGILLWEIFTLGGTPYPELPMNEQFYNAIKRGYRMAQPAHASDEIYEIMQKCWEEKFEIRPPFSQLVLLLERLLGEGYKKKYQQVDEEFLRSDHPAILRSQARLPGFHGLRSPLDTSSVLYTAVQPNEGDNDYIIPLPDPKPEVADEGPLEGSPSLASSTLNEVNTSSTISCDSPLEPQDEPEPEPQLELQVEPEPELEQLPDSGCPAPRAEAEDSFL

[6] = target: Mitogen-activated protein kinase 1 (Homo sapiens) (UniProt P28482); assay: Inhibition of ERK2 (unknown origin) at 1000 nM relative to control
[7] = target: Platelet-derived growth factor receptor beta (Homo sapiens) (UniProt P09619); assay: Inhibition of PDGFR-beta (unknown origin) at 100 nM relative to control; outline: as §1
[8] = target: ALK tyrosine kinase receptor (Homo sapiens) (UniProt Q9UM73); assay: Inhibition of ALK (unknown origin) at 1000 nM relative to control
Sequence of ALK tyrosine kinase receptor (Homo sapiens) (Q9UM73 19-1620 limits assumed): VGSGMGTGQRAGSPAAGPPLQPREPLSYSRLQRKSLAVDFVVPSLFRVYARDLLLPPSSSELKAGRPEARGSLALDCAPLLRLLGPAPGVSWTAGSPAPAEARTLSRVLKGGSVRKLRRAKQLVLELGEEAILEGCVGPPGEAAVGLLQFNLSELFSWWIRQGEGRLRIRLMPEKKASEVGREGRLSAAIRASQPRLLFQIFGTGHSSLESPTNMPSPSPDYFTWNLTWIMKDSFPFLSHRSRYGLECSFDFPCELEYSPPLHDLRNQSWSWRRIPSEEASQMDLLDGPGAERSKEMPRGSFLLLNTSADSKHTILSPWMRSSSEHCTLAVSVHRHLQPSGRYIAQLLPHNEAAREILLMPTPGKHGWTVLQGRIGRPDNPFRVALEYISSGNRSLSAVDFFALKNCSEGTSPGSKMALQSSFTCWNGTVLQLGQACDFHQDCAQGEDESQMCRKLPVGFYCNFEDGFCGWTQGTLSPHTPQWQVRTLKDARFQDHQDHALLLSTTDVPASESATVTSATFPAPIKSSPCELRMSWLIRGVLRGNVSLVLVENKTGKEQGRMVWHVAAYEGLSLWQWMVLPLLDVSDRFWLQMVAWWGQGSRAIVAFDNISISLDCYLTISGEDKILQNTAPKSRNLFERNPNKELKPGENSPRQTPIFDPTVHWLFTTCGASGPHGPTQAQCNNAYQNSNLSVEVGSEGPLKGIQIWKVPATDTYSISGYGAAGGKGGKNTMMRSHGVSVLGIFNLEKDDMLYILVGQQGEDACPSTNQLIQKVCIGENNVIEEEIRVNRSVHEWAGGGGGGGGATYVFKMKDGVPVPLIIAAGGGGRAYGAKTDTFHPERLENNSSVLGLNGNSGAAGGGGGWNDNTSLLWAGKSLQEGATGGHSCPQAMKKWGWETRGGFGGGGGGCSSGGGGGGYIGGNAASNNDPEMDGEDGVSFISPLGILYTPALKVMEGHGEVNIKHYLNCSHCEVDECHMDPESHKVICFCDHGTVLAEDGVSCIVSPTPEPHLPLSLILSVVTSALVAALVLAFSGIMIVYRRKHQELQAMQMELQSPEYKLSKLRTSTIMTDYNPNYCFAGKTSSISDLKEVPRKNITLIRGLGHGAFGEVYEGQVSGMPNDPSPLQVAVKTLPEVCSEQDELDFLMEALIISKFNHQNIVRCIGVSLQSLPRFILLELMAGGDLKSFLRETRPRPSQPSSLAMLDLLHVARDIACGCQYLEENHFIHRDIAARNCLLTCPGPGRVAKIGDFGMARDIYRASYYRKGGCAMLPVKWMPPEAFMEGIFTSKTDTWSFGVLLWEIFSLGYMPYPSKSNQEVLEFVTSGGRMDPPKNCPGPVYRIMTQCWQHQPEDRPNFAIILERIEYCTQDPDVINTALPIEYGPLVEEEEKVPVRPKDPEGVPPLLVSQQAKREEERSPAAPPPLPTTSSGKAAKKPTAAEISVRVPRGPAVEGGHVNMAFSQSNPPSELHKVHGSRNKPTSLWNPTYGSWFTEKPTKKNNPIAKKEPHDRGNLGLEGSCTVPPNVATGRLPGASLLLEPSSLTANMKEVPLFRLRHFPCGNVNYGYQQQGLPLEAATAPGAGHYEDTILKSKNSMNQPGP

[9] = target: Fibroblast growth factor receptor 3 (Homo sapiens) (UniProt P22607); assay: Inhibition of FGFR3 (unknown origin) at 100 nM relative to control; outline: as §1
[10] = target: ALK tyrosine kinase receptor (Homo sapiens) (UniProt Q9UM73); assay: Inhibition of ALK (unknown origin) at 10 nM relative to control
[11] = target: Macrophage colony-stimulating factor 1 receptor (Homo sapiens) (UniProt P07333); assay: Inhibition of CSF-1R (unknown origin) at 10 nM relative to control
[12] = AUC (0 to infinity) in ICR(CD-1) mouse at 10 mg/kg, po administered via gavage by triple quadrupole mass spectrometric analysis; assay type: ADME, organism-based; parameters: dose 10 mg/kg, route oral, time infinity; conditions: in vivo
Outline: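 Oral gavage at 1 mg/mL in 1% Tween80/water to male ICR mice (18-22 g, n=3). Plasma sampled at 0.25, 0.5, 1, 2, 4, 8 and 24 h, protein precipitated with methanol:acetonitrile (1:1) containing internal standard, and quantified by UPLC-triple quadrupole MS. AUC and MRT were taken from per-animal time-concentration curves. Cmax is the maximum plasma level and Tmax the time to reach it.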

NCI-H1581 [13] = assay: Antitumor activity against human NCI-H1581 cells xenografted in nude mouse assessed as tumor growth inhibition at 20 mg/kg, po qd for 7 to 10 days relative to control; assay type: functional; conditions: read-out: TGI
Outline: (§2)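 Female nude mice, 4-6 weeks old. NCI-H1581 cells (5×10^6 in 200 µL) injected s.c., grown to 700-800 mm³, then 1-mm³ fragments implanted s.c. by trocar. At 100-150 mm³ animals were randomized (vehicle n=12, treated n=6) and dosed orally once daily for 7 days. Tumours measured twice weekly, volume = length×width²/2. TGI calculated from change in tumour volume versus vehicle on the final day, with Student's t-test.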

[14] = target: Ephrin type-A receptor 2 (Homo sapiens) (UniProt P29317); assay: Inhibition of EPH-A2 (unknown origin) at 1000 nM relative to control; outline: as §1
Sequence of Ephrin type-A receptor 2 (Homo sapiens) (P29317 whole entry): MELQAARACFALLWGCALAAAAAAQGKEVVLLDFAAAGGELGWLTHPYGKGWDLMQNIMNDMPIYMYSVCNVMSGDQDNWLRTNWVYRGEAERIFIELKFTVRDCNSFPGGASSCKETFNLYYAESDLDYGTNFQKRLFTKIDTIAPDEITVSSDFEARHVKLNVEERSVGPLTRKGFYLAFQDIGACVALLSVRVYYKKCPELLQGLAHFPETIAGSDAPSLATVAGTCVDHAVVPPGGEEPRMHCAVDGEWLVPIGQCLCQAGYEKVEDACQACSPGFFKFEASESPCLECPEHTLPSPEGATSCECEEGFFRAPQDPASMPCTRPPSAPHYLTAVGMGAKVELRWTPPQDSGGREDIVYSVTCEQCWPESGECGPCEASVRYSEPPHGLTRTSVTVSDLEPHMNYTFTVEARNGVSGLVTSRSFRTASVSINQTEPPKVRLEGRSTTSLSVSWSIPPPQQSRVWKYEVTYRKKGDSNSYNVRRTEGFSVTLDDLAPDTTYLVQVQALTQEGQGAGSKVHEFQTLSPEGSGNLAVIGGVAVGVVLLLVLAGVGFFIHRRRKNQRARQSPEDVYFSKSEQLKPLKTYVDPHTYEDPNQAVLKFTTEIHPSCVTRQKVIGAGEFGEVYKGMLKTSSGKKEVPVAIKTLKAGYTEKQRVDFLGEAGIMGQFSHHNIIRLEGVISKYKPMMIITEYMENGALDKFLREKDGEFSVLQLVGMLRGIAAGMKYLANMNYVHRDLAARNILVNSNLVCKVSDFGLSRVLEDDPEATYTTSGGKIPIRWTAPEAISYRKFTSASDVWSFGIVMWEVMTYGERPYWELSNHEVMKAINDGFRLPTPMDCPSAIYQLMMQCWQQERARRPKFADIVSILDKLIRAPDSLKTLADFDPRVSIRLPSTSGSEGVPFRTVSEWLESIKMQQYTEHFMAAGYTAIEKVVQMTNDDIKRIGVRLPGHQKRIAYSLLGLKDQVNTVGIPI

[15] = target: Cyclin-dependent kinase 6 (Homo sapiens) (UniProt Q00534); assay: Inhibition of CDK6 (unknown origin) at 100 nM relative to control
Sequence of Cyclin-dependent kinase 6 (Homo sapiens) (Q00534 whole entry): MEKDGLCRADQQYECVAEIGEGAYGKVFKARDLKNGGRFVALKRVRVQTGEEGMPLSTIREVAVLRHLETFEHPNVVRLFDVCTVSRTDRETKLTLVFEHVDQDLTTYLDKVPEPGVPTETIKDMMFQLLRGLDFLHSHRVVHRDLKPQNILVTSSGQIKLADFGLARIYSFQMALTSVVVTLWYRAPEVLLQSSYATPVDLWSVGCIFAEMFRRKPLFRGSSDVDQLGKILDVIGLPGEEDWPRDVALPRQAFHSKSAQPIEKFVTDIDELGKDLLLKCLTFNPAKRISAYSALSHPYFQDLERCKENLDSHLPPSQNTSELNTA

[16] = target: Tyrosine-protein kinase receptor UFO (Homo sapiens) (UniProt P30530); assay: Inhibition of AXL (unknown origin) at 100 nM relative to control
[17] = target: Cyclin-dependent kinase 6 (Homo sapiens) (UniProt Q00534); assay: Inhibition of CDK6 (unknown origin) at 10 nM relative to control
NCI-H1581 [18] = assay: Antitumor activity against human NCI-H1581 cells xenografted in nude mouse assessed as tumor growth inhibition at 10 mg/kg, po qd for 7 to 10 days relative to control; assay type: functional; conditions: read-out: TGI; outline: as §2
[19] = target: Voltage-gated inwardly rectifying potassium channel KCNH2 (Homo sapiens, UniProt Q12809); assay: Inhibition of human ERG by automated patch clamp electrophysiology assay
Outline: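 Automated patch clamp electrophysiology on the hERG channel.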

- inhibition [1]: 81.7%
- inhibition [2]: 94.2%
- inhibition [3]: 18.1%
- inhibition [4]: 86.9%
- inhibition [5]: 59.5%
- inhibition [6]: 2.7%
- inhibition [7]: 99.1%
- inhibition [8]: 93.5%
- inhibition [9]: 82%
- inhibition [10]: 60%
- inhibition [11]: 65.3%
- AUC(0-inf) [12]: 7680 ng·h/mL
- inhibition [14]: 100%
- inhibition [15]: 2.6%
- inhibition [16]: 72.6%
- inhibition [17]: 0.5%
Compound: Cc1ccc(C(=O)Nc2cccc(C(F)(F)F)c2)cc1-c1ccc2c(-c3cnn(C4CC4)c3)n[nH]c2c1
- inhibition in vivo at 20 mg/kg (NCI-H1581 [13]): 98.1%
- inhibition in vivo at 10 mg/kg (NCI-H1581 [18]): 59.7%
- IC50 [19]: > 40 µM
